Compound activity (PubChem BioAssay)
Most compounds without a hit are left out; they make up all but 5% or so of the library.
Mdm2 MdmX PPI = inhibitors of human Mdm2/MdmX interaction; O15151+Q00987; SaOS-2 split-luciferase Mdm2/MdmX complementation, luminescence; inhibition, % at 8 µM; 3% of 330,000 active;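 active = inhibition of at least 50% at 8 µM in the primary screen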
Target sequence (O15151 whole entry, looked up): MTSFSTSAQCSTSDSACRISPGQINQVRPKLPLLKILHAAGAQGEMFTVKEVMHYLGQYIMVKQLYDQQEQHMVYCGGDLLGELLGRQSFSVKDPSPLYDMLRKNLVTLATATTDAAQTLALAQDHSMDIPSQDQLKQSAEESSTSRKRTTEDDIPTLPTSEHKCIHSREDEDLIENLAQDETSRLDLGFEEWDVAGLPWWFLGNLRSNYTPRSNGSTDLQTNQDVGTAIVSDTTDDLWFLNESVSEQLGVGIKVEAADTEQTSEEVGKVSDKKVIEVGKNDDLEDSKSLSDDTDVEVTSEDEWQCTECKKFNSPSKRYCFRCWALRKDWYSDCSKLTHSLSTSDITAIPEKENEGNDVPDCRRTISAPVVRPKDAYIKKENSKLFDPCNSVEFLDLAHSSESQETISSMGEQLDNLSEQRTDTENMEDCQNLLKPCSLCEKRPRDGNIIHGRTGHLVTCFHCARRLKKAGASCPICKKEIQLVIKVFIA
Target sequence (Q00987 whole entry, looked up): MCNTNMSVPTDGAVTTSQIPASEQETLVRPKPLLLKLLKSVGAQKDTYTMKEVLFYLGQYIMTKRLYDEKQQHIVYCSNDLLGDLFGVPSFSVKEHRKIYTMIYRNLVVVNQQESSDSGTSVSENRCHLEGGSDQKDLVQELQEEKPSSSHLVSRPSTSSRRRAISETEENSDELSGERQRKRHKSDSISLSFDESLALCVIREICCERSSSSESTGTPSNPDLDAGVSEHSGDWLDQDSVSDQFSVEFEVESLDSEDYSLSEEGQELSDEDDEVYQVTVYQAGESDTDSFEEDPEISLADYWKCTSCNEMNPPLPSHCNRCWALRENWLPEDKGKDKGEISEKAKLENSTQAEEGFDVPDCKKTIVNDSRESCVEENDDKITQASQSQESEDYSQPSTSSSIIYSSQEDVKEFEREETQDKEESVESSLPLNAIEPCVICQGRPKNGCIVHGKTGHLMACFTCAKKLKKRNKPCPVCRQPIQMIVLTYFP
CHOP UPR activ = activators of apoptotic arm of unfolded protein response (CHOP); CHO-CHOP luciferase reporter, UPR activation, luminescence; percent of tunicamycin response over DMSO baseline; activation, % at 10 µM; 0.34% of 330,000 active; AID 449763;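 active = at 10 µM dose, activation of 40% or more, normalized to positive control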;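 note: 100% = tunicamycin at 10 µg/mL and 0% = DMSO alone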
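System: CHO CHOP reporter cells. Amount: 500 cells per well. Buffer or medium: F12 medium, 10% FBS. Compound dosing: one dose, 10 µM in 0.5% DMSO. Incubation: 6 h compound exposure at 37 °C after overnight seeding. Technique: Steady-Glo luciferase luminescence. Benchmarks: tunicamycin and DMSO controls.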
Beta cell apopt = beta cell apoptosis inhibition; INS-1E cytokine-induced death, ATP luminescence, 48 h; percent of positive-control rescue, neutral wells zero; protection from apoptosis, % (test concentration not listed); 0.8% of 300,000 active;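 active = Every replicate reaches about 75%, or at least half do and their mean reaches it too, limit read from the data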;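 note: 0% = cytokine-treated negative control wells and 100% = positive control rescue; higher means more ATP so stronger rescue from cytokine killing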
T cruzi repl = T. cruzi replication inhibition; T. cruzi beta-gal in NIH3T3, luminescence, 90 h; inhibition, % (no concentration beside the values); 1.4% of 300,000 active; AID 1885;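 active = mean inhibition across valid replicates above about 55%, limit read from the data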;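 note: signal also drops with host cell toxicity which is not excluded here; 0% = plate median of DMSO wells and 100% = zero luminescence signal; higher percent means less beta-gal luminescence so fewer parasites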
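Assay system: NIH/3T3 fibroblasts plus reporter T. cruzi. Amount: NIH/3T3 cells, 5,000 per well. Buffer or medium: DMEM, 2% fetal bovine serum. Doses: compound pinned at 50 nL/well, DMSO. Schedule: ≥90 h infection period, 3 h prior cell attachment. Signal: luminescent β-galactosidase signal after 60 min lysis. Read-out: parasite load inhibition, %.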
CSC inhib = cancer stem cell inhibition | inhibition, % at 7.5 µM | AID 2717 | 1.1% of 300,000 active | cancer stem cell-like cells viability, luminescence; in the data active = inhibition above about 75%; tested in HMLE shEcad cells
XBP1 UPR activ = activators of adaptive arm of unfolded protein response (XBP1). CHO-XBP1 luciferase reporter, IRE1-XBP1 UPR activation, luminescence; percent of tunicamycin response, DMSO as zero. activation, % at 20 µM. 0.33% of 330,000 active;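 active = versus positive control, 20 µM dose yields 30% or more activation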;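 note: 100% = tunicamycin at 10 µg/mL and 0% = DMSO only wells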
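Signal: luciferase luminescence; Assay system: CHO-XBP1 luciferase reporter cells; Amount: one thousand reporter cells per well; Dosing: 20 µM single concentration, DMSO 1%; Benchmarks: high control tunicamycin 10 µg/mL final, low control DMSO vehicle only; Schedule: 6 h compound exposure at 37 °C, 5% CO2; Evaluation: percent activation relative to tunicamycin reference.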
Active calls of the source: *; u = inconclusive; x = no result shown.

SMILES	Mdm2 MdmX PPI	CHOP UPR activ	Beta cell apopt	T cruzi repl	CSC inhib	XBP1 UPR activ
O=C(NCCc1ccccc1)c1cc(-c2ccccc2)c(N2CCOCC2)s1	0	1	5	35	81*	-1
COC(=O)c1cc2oc3ccccc3c2n1CC(=O)Nc1ccccc1OC	30	-3	3	10	-7	3
COc1ccccc1C(=O)C1CCCN(Cc2cn[nH]c2C2CCCCC2)C1 (centres undefined)	21	-2	4	62*	-4	-2
CC(C)Cc1csc(NC(=O)c2ccc(F)cc2)c1C(=O)O	7	0	-6	-4	121*	-2
CN(C)c1ccc(/C=C2\CCCc3c2nc2ccccc2c3C(=O)O)cc1	-57	6	5	-15	13	2
CC(/C=N/NC(=O)c1cc(C(C)(C)C)[nH]n1)=C\c1ccccc1	7	0	9	7	3	3
O=S(=O)(Nc1nc2ccc(Cl)cc2s1)c1cccs1	-2	3	-3	1	5	-9
CC(C)=CCc1c(O)ccc(C(=O)Cc2ccccc2)c1O	23	2	8	-4	97*	1
O=C(N[C@@H](Cc1ccccc1)C(=O)N[C@@H](Cc1ccccc1)C(=O)O)OCc1ccccc1	12	2	4	-13	-13	0
Fc1ccc2[nH]c3c(N4CCN(c5ccccc5)CC4)ncnc3c2c1	44	1	89*	11	4	0
Cc1ccc(CNC(=O)C2CCC(CNc3nc(=S)[nH]c4ccccc34)CC2)cc1 (centres undefined)	23	-2	54	20	34	0
Cc1cc(Br)c2c(c1)/C(=C/C(=O)c1cccs1)C(=O)N2	21	15	8	58*	9	17
CN(C)CCCn1c(SCC(=O)N2c3ccccc3Sc3ccccc32)nc2ccccc2c1=O	x	x	-1	58*	30	x
CN1/C(=C\C(=S)NC(=O)c2ccccc2Cl)C(C)(C)c2ccccc21	-5	4	100*	42	57	1
CN(C)S(=O)(=O)c1ccc(NC(=O)N2CCN(c3cccc(C(F)(F)F)c3)CC2)cc1	21	12	42	55*	-4	0
Cc1cc(C)c2nc(N3CCCC(C(=O)N4CCN(c5ncccn5)CC4)C3)sc2c1 (centres undefined)	28	0	13	11	75*	1
Cc1ncc(CO)c2c1Oc1nc(-c3ccccc3)nc(SCC(=O)N3CCOCC3)c1C2	28	0	1	-6	-14	2
O=[N+]([O-])c1cc([N+](=O)[O-])c2c(=Nc3ccccc3)n(-c3ccccc3)n(O)c2c1	42	5	54	58*	-8	4
CC(C)(C)n1nnnc1C(c1cccs1)N(Cc1cccnc1)Cc1ccccc1Cl (centres undefined)	19	4	x	71*	41	3
O=C(CSc1nc(C2CC2)nc2ccccc12)Nc1ccccc1	30	-1	-12	18	10	-4
O=C(OCn1ncc(Cl)c(Cl)c1=O)c1ccccc1Cl	x	x	101*	58*	-50	x
CCc1ccc2[nH]c3nc(N/N=C/c4cccc(O)c4)nnc3c2c1	8	5	-2	0	98*	-3
Cc1ccc(C(C)C)c(OCCCN(C)Cc2ccccc2)c1	12	1	13	41	9	-1
CC(C)CC(=O)N1CCN(Cc2ccc3c(c2)OCO3)CC1	9	0	0	-1	0	-2
COc1ccc(CC(=O)Nc2ccncc2Cl)cc1	10	3	102*	-59	8	-6
SMILES	Mdm2 MdmX PPI	CHOP UPR activ	Beta cell apopt	T cruzi repl	CSC inhib	XBP1 UPR activ
Cc1ccc(-c2nc(CS(=O)CC(=O)NCCCc3ccccc3)c(C)o2)cc1 (centres undefined)	12	1	-5	19	-6	-2
CN1/C(=C\C(=S)Nc2ccccc2)C(C)(C)c2ccccc21	25	1	120*	36	-2	1
CN1CCN(CC(O)COc2ccccc2)CC1 (centres undefined)	3	-1	-2	29	-12	-3
O=C(CCC(=O)OCc1ccc(C(=O)Oc2ccccc2)cc1)Nc1cccc2ccccc12	5	3	1	-15	-8	-2
COc1cc(C(=O)Nc2ccc(N3CCOCC3)cc2)ccc1OCc1c(C)noc1C	15	0	0	0	3	-2
c1ccc2c(c1)CC/C2=N/Nc1nc2ccccc2[nH]1	-117	12	x	67*	x	17
O=C(c1ccc(Cn2c(=S)[nH]c3ccc(N4CCOCC4)cc3c2=O)cc1)N1CCN(c2ccc(F)cc2)CC1	-11	5	-8	85*	40	1
COc1ccccc1C(=O)NCC(=O)OC(C)C(=O)NC1CCCCC1C (centres undefined)	-12	0	-2	x	x	-3
CC1CCN(CCOc2cc(Cl)ccc2Cl)CC1	-2	0	-5	-21	6	0
NC(C(=O)O)C(c1ccccc1)C(F)F (centres undefined)	-11	1	-5	-6	1	3
CN(C)c1ccc(/C=C/c2ccc3ccccc3n2)cc1	x	x	76*	50	84*	x
O=c1c2ccccc2nc(/C=C/c2ccc([N+](=O)[O-])o2)n1CCCO	33	5	2	62*	14	5
COc1cc(C(C(=O)NCC2CCCO2)N(C(=O)Cn2nnc3ccccc32)c2ccc(C(C)=O)cc2)ccc1O (centres undefined)	12	0	1	-3	-7	-5
CCOC(=O)N1CCC(=NNC(=O)c2cc3ccccc3cc2O)CC1	21	2	1	-12	8	-3
CC(C)CCNCC(=O)NC(c1ccccc1)c1ccccc1	25	-1	0	x	-2	1
CN(/N=C/c1cc(Br)cc(Br)c1O)c1cccc(C(F)(F)F)n1	50	1	u	23	103*	2
O=C(CSC1=NNC(c2ccccn2)S1)Nc1ccc(C(F)(F)F)cc1 (centres undefined)	-5	29	9	18	93*	7
Cc1ccc(CN2CCN(Cc3ccc(-n4cccn4)cc3C)CC2CCO)cc1 (centres undefined)	0	0	2	62*	-2	1
CCOc1ccc(-c2c(C(=O)N/N=C/c3ccc(C)s3)nnn2-c2nonc2N)cc1	-2	2	2	-1	7	-4
COC(=O)c1c(NC(=O)CC2SC(N)=NC2=O)sc2c1CCC(C(C)(C)C)C2 (centres undefined)	36	1	0	43	109*	1
CC1Cc2ccccc2N1S(=O)(=O)c1cnc(Cl)c(Cl)c1 (centres undefined)	30	0	-3	-1	0	-5
Cc1ccc(Cl)cc1NC(=O)c1ccc(Cn2cc(Cl)cn2)cc1	25	-2	3	-2	100*	-1
